In ChEMBL document CHEMBL1140307, “Design and synthesis of alpha-aryloxyphenylacetic acid derivatives: a novel class of PPARalpha/gamma dual agonists with potent antihyperglycemic and lipid modulating activity” (J Med Chem, 2005):
“And” between values parts separate entries of the source, which are not always exact repeats. Equal entries are not always repeated.

Tests used:
[1] = target: T1, Peroxisome proliferator-activated receptor gamma (Homo sapiens, UniProt P37231); assay: Agonist response against human PPAR gamma in transactivation assay; type: functional
T1 sequence (P37231 whole entry): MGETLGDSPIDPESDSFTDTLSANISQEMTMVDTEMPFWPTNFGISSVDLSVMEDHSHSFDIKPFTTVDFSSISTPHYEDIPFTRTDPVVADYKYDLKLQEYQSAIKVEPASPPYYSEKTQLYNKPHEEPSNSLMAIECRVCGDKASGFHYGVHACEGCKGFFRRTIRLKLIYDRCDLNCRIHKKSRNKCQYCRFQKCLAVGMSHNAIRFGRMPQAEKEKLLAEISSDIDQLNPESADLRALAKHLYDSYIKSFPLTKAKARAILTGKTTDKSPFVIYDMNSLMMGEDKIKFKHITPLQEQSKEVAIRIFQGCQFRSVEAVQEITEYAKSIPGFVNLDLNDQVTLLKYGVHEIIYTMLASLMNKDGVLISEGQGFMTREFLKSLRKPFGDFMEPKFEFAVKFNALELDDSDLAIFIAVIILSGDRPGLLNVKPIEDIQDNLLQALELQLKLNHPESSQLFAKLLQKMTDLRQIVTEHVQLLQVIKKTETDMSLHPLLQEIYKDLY

[2] = Half life when administered intravenously at a dose of 0.5 mg/kg to rats; type: ADME, organism-based; design: dose 0.5 mg/kg, route intravenous; details: rat, in vivo, iv
In short: (§1)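 Male Sprague-Dawley rats (n = 3) and male adult Beagle dogs (n = 4) were fasted overnight. They received either a 2 mg/kg oral gavage dose or a 0.5 mg/kg IV bolus. Blood was drawn into heparin tubes from a femoral arterial cannula (rat) or the jugular vein (dog) at set time points. Plasma was acidified with 0.5 M formate pH 3.0, stored at -70 °C and quantified by LC-MS/MS.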

[3] = Oral bioavailability in rat; type: ADME, organism-based; details: in vivo; in short: as §1
[4] = target: T2, Peroxisome proliferator-activated receptor alpha (Homo sapiens, UniProt Q07869); assay: Agonist response against human PPAR alpha in transactivation assay
T2 sequence (Q07869 whole entry): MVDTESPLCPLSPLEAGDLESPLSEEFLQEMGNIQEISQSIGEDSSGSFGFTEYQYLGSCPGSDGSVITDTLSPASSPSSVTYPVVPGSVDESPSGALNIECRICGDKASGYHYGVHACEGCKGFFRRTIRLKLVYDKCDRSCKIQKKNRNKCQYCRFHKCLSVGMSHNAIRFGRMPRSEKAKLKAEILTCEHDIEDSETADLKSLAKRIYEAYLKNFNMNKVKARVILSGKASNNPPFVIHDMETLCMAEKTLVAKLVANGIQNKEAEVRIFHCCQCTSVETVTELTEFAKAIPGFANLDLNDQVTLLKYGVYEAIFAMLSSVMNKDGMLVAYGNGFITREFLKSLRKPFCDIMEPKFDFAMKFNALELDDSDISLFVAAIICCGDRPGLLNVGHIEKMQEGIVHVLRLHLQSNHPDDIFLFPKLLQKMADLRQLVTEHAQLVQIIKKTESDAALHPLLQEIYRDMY

Cricetinae gen. sp. [5] = assay: Effect (10 mpk) on serum cholesterol in hamster; type: functional
In short: (§2)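 Male Golden Syrian hamsters on normal rodent chow, dosed orally with test compound (9 days per table legend). Serum total cholesterol and triglyceride were measured in mg/dL. Values are group means, expressed as % change versus the vehicle-treated control group.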

[6] = Half life when administered intravenously at a dose of 0.5 mg/kg to dogs; type: ADME, organism-based, Canis lupus familiaris; design: dose 0.5 mg/kg, route intravenous; details: dog, in vivo, iv; in short: as §1
Cricetinae gen. sp. [7] = assay: Effect (3 mpk) on serum cholesterol in hamster; type: functional; in short: as §2
[8] = Area under concentration time curve of compound when administered perorally at a dose of 2 mg/kg to rats; type: ADME, organism-based; design: dose 2 mg/kg, route oral; details: rat, in vivo, po; in short: as §1
Mesocricetus auratus = species on record: Mesocricetus auratus; assay: Effect (3 mpk) on serum triglyceride in hamster
[9] = Area under concentration time curve of compound when administered perorally at a dose of 2 mg/kg to dogs; type: ADME, organism-based, Canis lupus familiaris; design: dose 2 mg/kg, route oral; details: dog, in vivo, po; in short: as §1
Cricetinae gen. sp. [10] = assay: Percentage change in the serum cholesterol upon administration of compound (10 mpk) in hamster; type: functional
In short: (§3)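 Male Golden Syrian hamsters were fed normal rodent chow and dosed orally once daily with compound. Serum total cholesterol and triglyceride were measured and expressed as percent change versus vehicle controls.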

Cricetinae gen. sp. [11] = assay: Percentage change in the serum cholesterol upon administration of compound (3 mpk) in hamster; type: functional; in short: as §3
[12] = Oral bioavailability in dog; type: ADME, organism-based, Canis lupus familiaris; details: in vivo; in short: as §1
Cricetinae gen. sp. [13] = assay: Percentage change in the serum triglyceride upon administration of compound (3 mpk) in hamster; type: functional; in short: as §3
[14] = target: T1, Peroxisome proliferator-activated receptor gamma; assay: In vitro binding affinity for human PPAR gamma
[15] = target: T2, Peroxisome proliferator-activated receptor alpha; assay: In vitro binding affinity for human PPAR alpha

CCCc1cc(C(=O)CC)cc(CCC)c1O[C@H](C(=O)O)c1ccc(C(C)C)cc1
EC50 [1]: 150 nM | half-life [2]: 6.1 h | bioavailability [3]: 65% | EC50 [4]: 56 nM | Cholesterol level (Cricetinae gen. sp. [5]): 86 mg/dL | Triglyceride level (Cricetinae gen. sp. [5]): 236 mg/dL | half-life [6]: 2.5 h | Cholesterol level (Cricetinae gen. sp. [7]): 88 mg/dL | AUC [8]: 154 µM·h | Triglyceride level (Mesocricetus auratus): 259 mg/dL | AUC [9]: 70.5 µM·h | Change (Cricetinae gen. sp. [10]): -33% and -29% and -17.5% | Change (Cricetinae gen. sp. [11]): -32% | bioavailability [12]: 85% | Change (Cricetinae gen. sp. [13]): -22% | IC50 [14]: 75 nM | IC50 [15]: 23 nM
